Test results from ChEMBL document CHEMBL1629694, “Inhibition of dengue virus RNA synthesis by an adenosine nucleoside” (Antimicrob Agents Chemother, 2010).
The source made the active and inactive calls. No cut-off for these calls is given here.

Legend:
[1] = Cytotoxicity against human A549 cells assessed as intracellular ATP level by Celltiter-Glo luminescent assay; assay type: cell-based
dengue virus type 2 [2] = assay: Antiviral activity against at 0.3 MOI Dengue virus 2 infected in human A549 cells assessed as level of E protein after 48 hrs by ELISA; assay type: functional, organism-based; conditions: A549, 48 h
Method in brief: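 CFI assay: A549 cells (2 × 10^4/well) seeded and infected the next day with DENV-2 at MOI 0.3 for 1 h, compound added to the inoculum. Medium then replaced with fresh medium containing compound. Cells methanol-fixed on day 2 p.i. E protein detected by ELISA (mAb 4G2, HRP anti-mouse IgG). EC50 from nonlinear regression.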

dengue virus type 2 [3] = assay: Antiviral activity against 3x10^7 PFU Dengue virus 2 D2S10 infected in alpha/beta interferon and INFgamma receptor deficient AG129 mouse assessed as protection against lethal virus challenge at 75 mg/kg, po treated 12 hrs postinfection by HPLC; assay type: functional, organism-based; design: dose 75 mg/kg
Method in brief: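 AG129 mice infected intravenously with 3 × 10^7 PFU of mouse-adapted DENV-2 strain D2S10. A single 75 mg/kg dose given at 12 h postinfection. Read-out was survival after the lethal challenge.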

Plasma = assay: Drug uptake in rat plasma at 25 mg/kg, po by […]; assay type: ADME, organism-based; design: dose 25 mg/kg, route oral; conditions: in vivo
Method in brief: (§1)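 Male Han-Wistar rats given 14C-labeled compound (label at adenine C-2) as a single intravenous 5 mg/kg or oral 25 mg/kg dose. Plasma and blood pellets sampled over time; pellets first taken up in 2 volumes of pH 2.5 ammonium formate/0.1% formic acid. Extraction in ice-cold acetonitrile (3:1). Metabolites profiled by HPLC with off-line radioactivity detection and identified by MS.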

dengue virus type 2 [4] = assay: Antiviral activity against Dengue virus 2 TSVO1 infected in alpha/beta interferon and INFgamma receptor deficient AG129 mouse assessed as […] at 150 mg/kg, po 12 hrs postinfection measured after 3 days of infection […]; assay type: functional, organism-based; design: dose 150 mg/kg
Blood [5] = assay: Drug uptake in rat blood assessed as mono-derivatives of compound level at 25 mg/kg, po by […]; assay type: ADME, organism-based; design: dose 25 mg/kg, route oral; conditions: in vivo; method in brief: as §1
dengue virus type 2 [6] = assay: Antiviral activity against at 1 MOI of Dengue virus 2 infected in hamster BHK21 cells assessed as decrease in viral NS3 protein expression at 1 uM after 35 hrs post-transfection by […]; assay type: functional, organism-based; conditions: BHK-21, 1 M
Method in brief: (§2)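 Replicon-electroporated BHK-21 cells treated immediately with 1 or 3 μM compound, with 0.9% DMSO control. Cells lysed at 24 and 35 h p.t. NS3 detected by Western blot with in-house rabbit anti-NS3 (1:5,000). γ-Tubulin (1:1,000) served as reference, with HRP secondary antibodies (1:8,000).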

dengue virus type 2 [7] = assay: Antiviral activity against at 1 MOI of Dengue virus 2 infected in hamster BHK21 cells assessed as decrease in viral RNA synthesis at 3 uM after 24 hrs post-transfection by luciferase reporter gene assay; assay type: functional, organism-based; conditions: BHK-21, 1 M
Method in brief: (§3)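 DENV-2 luciferase replicon RNA (10 μg) electroporated into 8 × 10^6 BHK-21 cells, then seeded at 3.2 × 10^5/well. Cells incubated immediately with 1 or 3 μM compound, with 0.9% DMSO (final) as control. Luciferase measured at 2–4 h (translation of input RNA) and at 24 and 35 h p.t. (RNA synthesis).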

dengue virus type 2 [8] = assay: Selectivity ratio of EC50 for Dengue virus 2 infected in human HEK293 cells in presence of siRNA targeting adenosine kinase to EC50 for Dengue virus 2 infected in human HEK293 cells in absence of siRNA targeting adenosine kinase; assay type: functional
Method in brief: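 siRNA pools (10 pmol, four siRNAs against adenosine kinase or deoxycytidine kinase) reverse-transfected with RNAiMax into HEK-293 cells carrying a DENV-2 luciferase replicon (2 × 10^4/well). After 24 h at 37°C, graded compound concentrations were added. Renilla luciferase was read 3 days later. EC50s were compared with and without siRNA.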

dengue virus type 2 [9] = assay: Antiviral activity against Dengue virus 2 infected in human HEK293 cells assessed as level of viral titer after 48 hrs by luciferase reporter gene assay in presence of siRNA targeting adenosine kinase; assay type: functional, organism-based; conditions: HEK293, 48 h
dengue virus type 2 [10] = assay: Antiviral activity against at 1 MOI of Dengue virus 2 infected in hamster BHK21 cells assessed as decrease in viral RNA synthesis at 3 uM after 2 to 4 hrs post-transfection by luciferase reporter gene assay; assay type: functional, organism-based; conditions: BHK-21, 1 M; method in brief: as §3
dengue virus type 2 [11] = assay: Antiviral activity against at 1 MOI of Dengue virus 2 infected in hamster BHK21 cells assessed as decrease in viral RNA synthesis at 3 uM after 35 hrs post-transfection by luciferase reporter gene assay; assay type: functional, organism-based; conditions: BHK-21, 1 M; method in brief: as §3
dengue virus type 2 [12] = assay: Antiviral activity against at 1 MOI of Dengue virus 2 infected in hamster BHK21 cells assessed as decrease in viral NS3 protein expression at 1 uM after 24 hrs post-transfection by […]; assay type: functional, organism-based; conditions: BHK-21, 1 M; method in brief: as §2
Blood [13] = assay: Drug uptake in rat blood assessed as di-derivatives of compound level at 25 mg/kg, po by […]; assay type: ADME, organism-based; design: dose 25 mg/kg, route oral; conditions: in vivo; method in brief: as §1
Blood [14] = assay: Drug uptake in rat blood assessed as tri-derivatives of compound level at 25 mg/kg, po by […]; assay type: ADME, organism-based; design: dose 25 mg/kg, route oral; conditions: in vivo; method in brief: as §1
[15] = Cytotoxicity against hamster BHK21 cells assessed as intracellular ATP level upto 100 uM by Celltiter-Glo luminescent assay; assay type: cell-based, Mesocricetus auratus; conditions: bhk-21
Method in brief: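 CC50 estimated from intracellular ATP by CellTiter-Glo luminescence. BHK-21 cells were tested up to 100 μM.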

dengue virus type 2 [16] = assay: Antiviral activity against at 1 MOI of Dengue virus 2 infected in hamster BHK21 cells assessed as decrease in viral RNA synthesis at 1 uM after 2 to 4 hrs post-transfection by luciferase reporter gene assay; assay type: functional, organism-based; conditions: BHK-21, 1 M; method in brief: as §3
dengue virus type 2 [17] = assay: Antiviral activity against at 1 MOI of Dengue virus 2 infected in hamster BHK21 cells assessed as decrease in viral RNA synthesis at 1 uM after 35 hrs post-transfection by luciferase reporter gene assay; assay type: functional, organism-based; conditions: BHK-21, 1 M; method in brief: as §3
dengue virus type 2 [18] = assay: Antiviral activity against at 0.3 MOI of Dengue virus 2 infected in hamster BHK21 cells assessed as reduction in viral titer after 48 hrs postinfection; assay type: functional, organism-based
Method in brief: (§4)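 BHK-21 cells infected with DENV-2 at MOI 0.3 and treated immediately with graded compound concentrations. Viral titers in culture fluid determined at 48 h p.i.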

dengue virus type 2 [19] = assay: Antiviral activity against at 0.3 MOI of Dengue virus 2 infected in hamster BHK21 cells assessed as reduction in viral titer at 6 uM after 48 hrs postinfection; assay type: functional, organism-based; conditions: BHK-21, 0.3 M; method in brief: as §4
dengue virus type 2 [20] = assay: Antiviral activity against Dengue virus 2 infected in human HEK293 cells assessed as level of viral titer after 48 hrs by luciferase reporter gene assay in presence of siRNA targeting deoxycytidine kinase; assay type: functional, organism-based
dengue virus type 2 [21] = assay: Antiviral activity against at 1 MOI of Dengue virus 2 infected in hamster BHK21 cells assessed as viral titer after 48 hrs postinfection by plaque assay; assay type: functional, organism-based; conditions: BHK-21, 1 M
dengue virus type 2 [22] = assay: Antiviral activity against at 1 MOI of Dengue virus 2 infected in hamster BHK21 cells assessed as decrease in viral NS3 protein expression at 3 uM after 24 hrs post-transfection by […]; assay type: functional, organism-based; conditions: BHK-21, 1 M; method in brief: as §2
dengue virus type 2 [23] = assay: Antiviral activity against Dengue virus 2 TSVO1 infected in alpha/beta interferon and INFgamma receptor deficient AG129 mouse assessed as decrease in viral load treated 12 hrs postinfection measured after 3 days of infection […]; assay type: functional, organism-based
dengue virus type 2 [24] = assay: Antiviral activity against at 1 MOI of Dengue virus 2 infected in hamster BHK21 cells assessed as decrease in viral NS3 protein expression at 3 uM after 35 hrs post-transfection by […]; assay type: functional, organism-based; conditions: BHK-21, 1 M; method in brief: as §2
dengue virus type 2 [25] = assay: Antiviral activity against Dengue virus 2 TSVO1 infected in alpha/beta interferon and INFgamma receptor deficient AG129 mouse assessed as decrease in viral load at 300 mg/kg, po 12 hrs postinfection […]; assay type: functional, organism-based; design: dose 300 mg/kg
dengue virus type 2 [26] = assay: Antiviral activity against Dengue virus 2 infected in human A549 cells assessed as level of E protein production up to 20 uM by ELISA in presence of 0.2 uM adenosine kinase inhibitor iodotubercidin; assay type: functional, organism-based
Method in brief: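 CFI assay in A549 cells with iodotubercidin at 0.2 μM and test compound up to 20 μM. Cells infected with DENV-2 at MOI 0.3 for 1 h with compound in the inoculum, then refed with compound-containing medium. Methanol fixation on day 2 p.i. E protein read by 4G2/HRP ELISA.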

dengue virus type 2 [27] = assay: Antiviral activity against at 1 MOI of Dengue virus 2 infected in hamster BHK21 cells assessed as decrease in viral RNA synthesis at 1 uM after 24 hrs post-transfection by luciferase reporter gene assay; assay type: functional, organism-based; conditions: BHK-21, 1 M; method in brief: as §3

## C=C[C@@]1(O)[C@H](O)[C@@H](CO)O[C@H]1n1cnc2c(N)ncnc21
[1]
  CC50: > 59 µM
Dengue virus type 2 [2]
  EC50: > 50 µM

## C#C[C@@]1(O)[C@H](O)[C@@H](CO)O[C@H]1n1cnc2c(N)ncnc21
[1]
  CC50: 40 µM
Dengue virus type 2 [2]
  EC50: 1.41 µM

## CC#C[C@@]1(O)[C@H](O)[C@@H](CO)O[C@H]1n1cnc2c(N)ncnc21
[1]
  CC50: > 100 µM
Dengue virus type 2 [2]
  EC50: > 100 µM

## C#C[C@@]1(O)[C@H](O)[C@@H](CO)O[C@H]1n1cc(C(N)=O)c2c(N)ncnc21
[1]
  CC50: 62 µM
Dengue virus type 2 [2]
  EC50: 2 µM

## CC[C@@]1(O)[C@H](O)[C@@H](CO)O[C@H]1n1cnc2c(N)ncnc21
[1]
  CC50: > 100 µM
Dengue virus type 2 [2]
  EC50: > 100 µM

## C#C[C@@]1(O)[C@H](O)[C@@H](CO)O[C@H]1n1cc(C#N)c2c(N)ncnc21
[1]
  CC50: > 100 µM
Dengue virus type 2 [2]
  EC50: 3.1 µM

## C[C@@]1(O)[C@H](O)[C@@H](CO)O[C@H]1n1cnc2c(N)ncnc21
[1]
  CC50: > 50 µM
Dengue virus type 2 [2]
  EC50: 1.12 µM

## C#C[C@@]1(O)[C@H](O)[C@@H](CO)O[C@H]1n1cc(F)c2c(N)ncnc21
[1]
  CC50: 44 µM
Dengue virus type 2 [2]
  EC50: 0.42 µM

## C#C[C@@]1(O)[C@H](O)[C@@H](CO)O[C@H]1n1ccc(N)nc1=O [2'-ETHYNYL-D-CYTIDINE]
[1]
  CC50: > 100 µM
Dengue virus type 2 [2]
  EC50: > 100 µM

## C#C[C@@]1(O)[C@H](O)[C@@H](CO)O[C@H]1n1ccc2c(N)ncnc21
Dengue virus type 2 [3]
  Activity: Active
Plasma
  Drug uptake: Active
Dengue virus type 2 [4]
  Activity: inactive
Blood [5]
  Drug uptake: Active
[1]
  CC50: > 100 µM
Dengue virus type 2 [6]
  Activity: Active
Dengue virus type 2 [7]
  Activity: Active
Dengue virus type 2 [8]
  Selectivity ratio: 11
Dengue virus type 2 [9]
  EC50: 9.2 µM
Dengue virus type 2 [10]
  Activity: inactive
Dengue virus type 2 [11]
  Activity: Active
Dengue virus type 2 [12]
  Activity: Active
Blood [13]
  Drug uptake: Active
Dengue virus type 2 [2]
  EC50: 0.7 µM
Blood [14]
  Drug uptake: Active
[15]
  Activity: Non-toxic
Dengue virus type 2 [16]
  Activity: inactive
Dengue virus type 2 [17]
  Activity: Active
Dengue virus type 2 [18]; BHK-21, 0.3 M
  Activity: Dose-dependent effect
Dengue virus type 2 [18]; BHK-21, 48 h
  EC50: 0.7 µM
Dengue virus type 2 [19]
  Activity: Active
Dengue virus type 2 [20]
  Activity: Active
Dengue virus type 2 [21]
  Activity: Active
Dengue virus type 2 [22]
  Activity: Active
Dengue virus type 2 [23]
  Activity: Active
Dengue virus type 2 [24]
  Activity: Active
Dengue virus type 2 [25]
  Activity: inactive
Dengue virus type 2 [26]
  Activity: inactive
Dengue virus type 2 [27]
  Activity: Active

## C#C[C@@]1(O)[C@H](O)[C@@H](CO)O[C@H]1n1cnc2c(=O)[nH]c(N)nc21
[1]
  CC50: > 100 µM
Dengue virus type 2 [2]
  EC50: > 100 µM
